Reference: ChEMBL document CHEMBL2346629, “Discovery and characterization of novel allosteric FAK inhibitors” (Eur J Med Chem, 2013)

What was measured:
[1] = target: Serine/threonine-protein kinase TAO3 (Homo sapiens) (UniProt Q9H2K8); test: Inhibition of TAOK3 (unknown origin) using [gamma-33P]ATP assessed as residual activity at 3 uM
[2] = target: cGMP-dependent protein kinase 1 (Homo sapiens) (UniProt Q13976); test: Inhibition of PKG1a (unknown origin) using [gamma-33P]ATP assessed as residual activity at 3 uM
[3] = target: Calcium/calmodulin-dependent protein kinase type II subunit gamma (Homo sapiens) (UniProt Q13555); test: Inhibition of CAMK2g (unknown origin) using [gamma-33P]ATP assessed as residual activity at 3 uM
Method in brief: (§1)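 Radiometric profiling across 288 kinases (261 wild-type, 27 mutant), run as an outsourced service. Inhibition read out as [gamma-33P]ATP incorporation into substrate.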

[4] = target: Dual specificity protein kinase TTK (Homo sapiens) (UniProt P33981); test: Inhibition of TTK (unknown origin) using [gamma-33P]ATP assessed as residual activity at 3 uM
[5] = target: Serine/threonine-protein kinase D2 (Homo sapiens) (UniProt Q9BZL6); test: Inhibition of PKD2 (unknown origin) using [gamma-33P]ATP assessed as residual activity at 3 uM
Sequence of Serine/threonine-protein kinase D2 (Homo sapiens) (Q9BZL6 whole entry): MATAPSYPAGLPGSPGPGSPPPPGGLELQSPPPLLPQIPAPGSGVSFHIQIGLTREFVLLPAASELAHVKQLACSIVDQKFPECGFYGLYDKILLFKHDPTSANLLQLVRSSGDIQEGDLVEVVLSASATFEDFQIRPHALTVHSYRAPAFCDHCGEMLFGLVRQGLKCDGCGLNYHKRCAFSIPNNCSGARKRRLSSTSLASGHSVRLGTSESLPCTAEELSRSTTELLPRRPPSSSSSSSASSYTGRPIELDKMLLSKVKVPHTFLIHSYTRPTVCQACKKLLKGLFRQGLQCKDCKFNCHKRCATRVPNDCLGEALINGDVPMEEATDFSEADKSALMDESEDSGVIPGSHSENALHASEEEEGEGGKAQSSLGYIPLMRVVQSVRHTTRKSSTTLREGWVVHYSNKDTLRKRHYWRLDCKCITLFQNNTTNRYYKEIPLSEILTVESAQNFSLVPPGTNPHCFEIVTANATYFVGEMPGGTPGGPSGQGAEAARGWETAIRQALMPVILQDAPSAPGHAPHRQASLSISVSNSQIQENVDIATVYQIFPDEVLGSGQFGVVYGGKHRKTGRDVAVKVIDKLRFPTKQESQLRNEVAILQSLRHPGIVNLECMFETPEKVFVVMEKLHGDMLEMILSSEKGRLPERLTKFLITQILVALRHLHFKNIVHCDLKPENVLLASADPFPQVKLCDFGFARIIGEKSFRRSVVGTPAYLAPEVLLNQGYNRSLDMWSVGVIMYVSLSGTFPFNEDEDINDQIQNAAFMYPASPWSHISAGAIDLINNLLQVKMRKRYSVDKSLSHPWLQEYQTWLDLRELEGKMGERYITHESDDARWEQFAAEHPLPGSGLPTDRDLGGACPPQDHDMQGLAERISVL

[6] = target: Dual specificity tyrosine-phosphorylation-regulated kinase 1B (Homo sapiens) (UniProt Q9Y463); test: Inhibition of DYRK1B (unknown origin) using [gamma-33P]ATP assessed as residual activity at 3 uM
Method in brief: (§2)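 Reaction Biology HotSpot radiometric profiling panel of 288 kinases (261 wild-type, 27 mutant). Kinase activity was read out by incorporation of [γ-33P]ATP.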

[7] = target: Wee1-like protein kinase (Homo sapiens) (UniProt P30291); test: Inhibition of WEE1 (unknown origin) using [gamma-33P]ATP assessed as residual activity at 3 uM
Sequence of Wee1-like protein kinase (Homo sapiens) (P30291 whole entry, looked up): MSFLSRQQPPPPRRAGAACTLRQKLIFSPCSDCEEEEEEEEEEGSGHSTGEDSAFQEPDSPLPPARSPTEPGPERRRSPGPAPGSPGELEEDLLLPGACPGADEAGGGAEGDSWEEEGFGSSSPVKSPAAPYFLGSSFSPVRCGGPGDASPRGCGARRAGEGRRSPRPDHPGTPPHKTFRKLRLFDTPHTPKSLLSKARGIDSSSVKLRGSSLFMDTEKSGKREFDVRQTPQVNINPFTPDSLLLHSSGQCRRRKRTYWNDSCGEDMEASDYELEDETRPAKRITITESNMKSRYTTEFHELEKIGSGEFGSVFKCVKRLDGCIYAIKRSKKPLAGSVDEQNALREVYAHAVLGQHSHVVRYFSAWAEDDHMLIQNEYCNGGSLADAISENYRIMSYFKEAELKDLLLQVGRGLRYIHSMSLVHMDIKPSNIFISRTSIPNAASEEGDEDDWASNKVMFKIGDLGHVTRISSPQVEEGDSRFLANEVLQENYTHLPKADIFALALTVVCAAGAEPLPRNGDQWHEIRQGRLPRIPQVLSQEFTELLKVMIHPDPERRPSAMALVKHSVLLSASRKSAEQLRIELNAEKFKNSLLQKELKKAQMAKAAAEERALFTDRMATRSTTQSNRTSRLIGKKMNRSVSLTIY

[8] = tested on: Epidermal growth factor receptor (Homo sapiens), P00533 [L861R,T790M]; test: Inhibition of EGFR […] double mutant (unknown origin) using [gamma-33P]ATP assessed as residual activity at 3 uM; assay type: protein assay; method in brief: as §2
[9] = target: Ribosomal protein S6 kinase beta-1 (Homo sapiens) (UniProt P23443); test: Inhibition of P70S6K (unknown origin) using [gamma-33P]ATP assessed as residual activity at 3 uM
[10] = target: Protein kinase C beta type (Homo sapiens) (UniProt P05771); test: Inhibition of PKCb2 (unknown origin) using [gamma-33P]ATP assessed as residual activity at 3 uM
[11] = target: Maternal embryonic leucine zipper kinase (Homo sapiens) (UniProt Q14680); test: Inhibition of MELK (unknown origin) using [gamma-33P]ATP assessed as residual activity at 3 uM
Method in brief: (§3)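 Contract radiometric panel screen of 288 kinases (261 wild-type, 27 mutant). Inhibition was read by [gamma-33P]ATP radioactivity incorporation.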

[12] = target: Serine/threonine-protein kinase WNK2 (Homo sapiens) (UniProt Q9Y3S1); test: Inhibition of WNK2 (unknown origin) using [gamma-33P]ATP assessed as residual activity at 3 uM
Sequence of Serine/threonine-protein kinase WNK2 (Homo sapiens) (Q9Y3S1 whole entry): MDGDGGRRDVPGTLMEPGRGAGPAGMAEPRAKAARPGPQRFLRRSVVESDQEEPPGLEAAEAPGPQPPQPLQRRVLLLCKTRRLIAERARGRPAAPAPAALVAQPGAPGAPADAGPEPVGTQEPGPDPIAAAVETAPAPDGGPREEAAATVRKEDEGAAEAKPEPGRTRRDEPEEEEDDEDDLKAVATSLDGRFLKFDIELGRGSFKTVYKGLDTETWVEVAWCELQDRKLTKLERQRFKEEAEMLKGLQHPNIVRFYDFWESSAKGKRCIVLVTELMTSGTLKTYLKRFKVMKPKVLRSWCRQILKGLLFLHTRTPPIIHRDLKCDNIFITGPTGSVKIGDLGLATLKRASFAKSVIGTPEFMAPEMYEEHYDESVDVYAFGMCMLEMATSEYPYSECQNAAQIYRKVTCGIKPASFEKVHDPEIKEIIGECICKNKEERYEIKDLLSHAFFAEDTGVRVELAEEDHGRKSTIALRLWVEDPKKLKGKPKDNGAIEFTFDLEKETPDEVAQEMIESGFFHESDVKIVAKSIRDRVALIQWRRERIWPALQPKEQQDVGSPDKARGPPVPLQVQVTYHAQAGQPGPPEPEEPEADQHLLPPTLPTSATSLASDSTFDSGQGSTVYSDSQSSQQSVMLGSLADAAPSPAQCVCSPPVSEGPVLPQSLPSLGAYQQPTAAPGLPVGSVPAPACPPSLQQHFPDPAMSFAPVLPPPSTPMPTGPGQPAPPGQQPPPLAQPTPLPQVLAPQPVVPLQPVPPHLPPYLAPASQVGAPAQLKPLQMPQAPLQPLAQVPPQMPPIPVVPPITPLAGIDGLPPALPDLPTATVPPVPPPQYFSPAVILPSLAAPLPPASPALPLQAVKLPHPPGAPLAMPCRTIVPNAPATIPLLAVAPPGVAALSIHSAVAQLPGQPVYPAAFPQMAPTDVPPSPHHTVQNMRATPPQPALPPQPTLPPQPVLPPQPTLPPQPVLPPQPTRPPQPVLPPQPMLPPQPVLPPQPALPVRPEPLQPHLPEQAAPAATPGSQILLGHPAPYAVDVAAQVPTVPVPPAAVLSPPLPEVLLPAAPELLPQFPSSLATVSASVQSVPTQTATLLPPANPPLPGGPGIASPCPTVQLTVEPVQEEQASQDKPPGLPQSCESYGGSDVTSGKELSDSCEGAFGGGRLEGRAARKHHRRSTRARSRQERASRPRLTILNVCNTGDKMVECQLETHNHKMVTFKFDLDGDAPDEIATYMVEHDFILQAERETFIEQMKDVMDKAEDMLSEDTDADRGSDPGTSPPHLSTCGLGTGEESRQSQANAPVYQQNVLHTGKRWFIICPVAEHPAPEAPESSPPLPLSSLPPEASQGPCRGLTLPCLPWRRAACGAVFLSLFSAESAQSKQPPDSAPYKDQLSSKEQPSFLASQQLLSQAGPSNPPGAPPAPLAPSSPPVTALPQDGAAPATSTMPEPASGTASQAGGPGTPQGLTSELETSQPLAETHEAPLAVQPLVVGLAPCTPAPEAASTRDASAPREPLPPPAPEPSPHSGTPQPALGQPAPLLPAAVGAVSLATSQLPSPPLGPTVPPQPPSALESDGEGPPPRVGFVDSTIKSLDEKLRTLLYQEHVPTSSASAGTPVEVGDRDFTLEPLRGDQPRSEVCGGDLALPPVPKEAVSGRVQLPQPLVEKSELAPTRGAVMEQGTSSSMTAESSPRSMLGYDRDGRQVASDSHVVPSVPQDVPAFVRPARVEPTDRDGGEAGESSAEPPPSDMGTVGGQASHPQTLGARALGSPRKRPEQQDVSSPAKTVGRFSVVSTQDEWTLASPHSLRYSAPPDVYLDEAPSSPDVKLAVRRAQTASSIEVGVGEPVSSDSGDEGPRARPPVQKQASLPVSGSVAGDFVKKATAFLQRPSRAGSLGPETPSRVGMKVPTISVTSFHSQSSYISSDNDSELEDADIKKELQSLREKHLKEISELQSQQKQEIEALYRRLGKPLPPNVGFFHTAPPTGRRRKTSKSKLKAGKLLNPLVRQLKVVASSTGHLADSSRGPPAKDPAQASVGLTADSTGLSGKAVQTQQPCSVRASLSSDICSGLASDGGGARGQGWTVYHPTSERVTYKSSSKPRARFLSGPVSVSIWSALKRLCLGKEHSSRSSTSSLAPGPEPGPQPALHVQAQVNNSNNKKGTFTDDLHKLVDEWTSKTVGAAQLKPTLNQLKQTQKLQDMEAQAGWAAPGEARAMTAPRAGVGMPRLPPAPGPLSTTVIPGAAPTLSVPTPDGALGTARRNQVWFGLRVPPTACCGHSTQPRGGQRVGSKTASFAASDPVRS

[13] = target: Serine/threonine-protein kinase STK11 (Homo sapiens) (UniProt Q15831); test: Inhibition of LKB1 (unknown origin) using [gamma-33P]ATP assessed as residual activity at 3 uM
Method in brief: (§4)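 Radiometric kinase profiling service covering 288 kinases (261 wild-type, 27 mutant). Inhibition was read as incorporation from [γ-³³P]ATP.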

[14] = target: Inhibitor of nuclear factor kappa-B kinase subunit beta (Homo sapiens) (UniProt O14920); test: Inhibition of IKKb (unknown origin) using [gamma-33P]ATP assessed as residual activity at 3 uM; method in brief: as §4
[15] = tested on: Epidermal growth factor receptor (Homo sapiens), P00533 [L858R]; test: Inhibition of EGFR L858R mutant (unknown origin) using [gamma-33P]ATP assessed as residual activity at 3 uM; assay type: protein assay; method in brief: as §2
[16] = target: Serine/threonine-protein kinase B-raf (Homo sapiens) (UniProt P15056); test: Inhibition of BRAF (unknown origin) using [gamma-33P]ATP assessed as residual activity at 3 uM; method in brief: as §1
[17] = target: Receptor tyrosine-protein kinase erbB-4 (Homo sapiens) (UniProt Q15303); test: Inhibition of ErbB4 (unknown origin) using [gamma-33P]ATP assessed as residual activity at 3 uM; method in brief: as §2
[18] = target: Protein kinase C eta type (Homo sapiens) (UniProt P24723); test: Inhibition of PKCeta (unknown origin) using [gamma-33P]ATP assessed as residual activity at 3 uM
[19] = target: Tyrosine-protein kinase ABL2 (Homo sapiens) (UniProt P42684); test: Inhibition of ABL2 (unknown origin) using [gamma-33P]ATP assessed as residual activity at 3 uM; method in brief: as §1
Sequence of Tyrosine-protein kinase ABL2 (Homo sapiens) (P42684 whole entry): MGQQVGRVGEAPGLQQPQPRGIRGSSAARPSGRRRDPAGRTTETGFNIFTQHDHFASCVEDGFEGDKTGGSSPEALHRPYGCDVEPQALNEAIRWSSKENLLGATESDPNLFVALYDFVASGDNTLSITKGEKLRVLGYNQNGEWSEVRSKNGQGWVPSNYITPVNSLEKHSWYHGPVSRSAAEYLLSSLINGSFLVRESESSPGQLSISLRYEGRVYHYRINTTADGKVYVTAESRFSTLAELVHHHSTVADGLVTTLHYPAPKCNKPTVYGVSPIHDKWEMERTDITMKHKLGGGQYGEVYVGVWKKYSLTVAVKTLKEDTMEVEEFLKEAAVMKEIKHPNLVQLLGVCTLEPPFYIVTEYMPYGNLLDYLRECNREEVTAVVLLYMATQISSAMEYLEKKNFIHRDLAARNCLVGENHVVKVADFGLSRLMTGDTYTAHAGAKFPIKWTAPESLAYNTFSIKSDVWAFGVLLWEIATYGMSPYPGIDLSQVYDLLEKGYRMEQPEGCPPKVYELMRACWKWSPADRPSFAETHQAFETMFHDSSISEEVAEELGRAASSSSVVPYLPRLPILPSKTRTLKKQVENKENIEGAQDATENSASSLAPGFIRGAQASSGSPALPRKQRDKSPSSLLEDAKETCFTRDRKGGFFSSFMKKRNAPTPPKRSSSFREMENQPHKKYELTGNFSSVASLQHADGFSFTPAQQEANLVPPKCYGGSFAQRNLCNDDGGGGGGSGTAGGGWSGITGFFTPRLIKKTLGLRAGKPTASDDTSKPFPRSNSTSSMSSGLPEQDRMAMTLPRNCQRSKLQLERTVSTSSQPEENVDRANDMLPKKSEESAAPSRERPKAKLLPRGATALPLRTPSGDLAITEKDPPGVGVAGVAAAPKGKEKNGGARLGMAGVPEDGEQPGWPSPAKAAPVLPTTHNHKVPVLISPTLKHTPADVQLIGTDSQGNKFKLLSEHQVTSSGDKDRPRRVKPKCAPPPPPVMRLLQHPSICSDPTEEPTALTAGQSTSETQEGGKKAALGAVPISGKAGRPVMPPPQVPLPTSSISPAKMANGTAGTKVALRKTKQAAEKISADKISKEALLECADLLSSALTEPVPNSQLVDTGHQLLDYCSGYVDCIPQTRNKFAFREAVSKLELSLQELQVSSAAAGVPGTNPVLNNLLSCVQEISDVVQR

[20] = tested on: Fibroblast growth factor receptor 2 (Homo sapiens), P21802 [N549H]; test: Inhibition of FGFR2 N549H mutant (unknown origin) using [gamma-33P]ATP assessed as residual activity at 3 uM; method in brief: as §2
[21] = target: Platelet-derived growth factor receptor beta (Homo sapiens) (UniProt P09619); test: Inhibition of PDGFRb (unknown origin) using [gamma-33P]ATP assessed as residual activity at 3 uM
[22] = tested on: Tyrosine-protein kinase ABL1 (Homo sapiens), P00519 [Y253F]; test: Inhibition of ABL1 Y253F mutant (unknown origin) using [gamma-33P]ATP assessed as residual activity at 3 uM; method in brief: as §1
[23] = target: G protein-coupled receptor kinase 5 (Homo sapiens) (UniProt P34947); test: Inhibition of GRK5 (unknown origin) using [gamma-33P]ATP assessed as residual activity at 3 uM; method in brief: as §4
[24] = target: Calcium/calmodulin-dependent protein kinase kinase 2 (Homo sapiens) (UniProt Q96RR4); test: Inhibition of CAMKK2 (unknown origin) using [gamma-33P]ATP assessed as residual activity at 3 uM; method in brief: as §1
[25] = target: Hepatocyte growth factor receptor (Homo sapiens) (UniProt P08581); test: Inhibition of c-MET (unknown origin) using [gamma-33P]ATP assessed as residual activity at 3 uM
[26] = target: Ephrin type-A receptor 8 (Homo sapiens) (UniProt P29322); test: Inhibition of EPHA8 (unknown origin) using [gamma-33P]ATP assessed as residual activity at 3 uM; method in brief: as §2
[27] = target: Myotonin-protein kinase (Homo sapiens) (UniProt Q09013); test: Inhibition of DMPK (unknown origin) using [gamma-33P]ATP assessed as residual activity at 3 uM; method in brief: as §2
[28] = target: Ephrin type-B receptor 3 (Homo sapiens) (UniProt P54753); test: Inhibition of EPHB3 (unknown origin) using [gamma-33P]ATP assessed as residual activity at 3 uM; method in brief: as §2
[29] = target: Fibroblast growth factor receptor 1 (Homo sapiens) (UniProt P11362); test: Inhibition of FGFR1 (unknown origin) using [gamma-33P]ATP assessed as residual activity at 3 uM; method in brief: as §2
[30] = target: Dual specificity mitogen-activated protein kinase kinase 2 (Homo sapiens) (UniProt P36507); test: Inhibition of MEK2 (unknown origin) using [gamma-33P]ATP assessed as residual activity at 3 uM; method in brief: as §3

Compound: CCc1ccc(-c2ccc3c(c2)-c2[nH]ncc2S(=O)(=O)N3C)cc1
- Activity [1]: 103%
- Activity [2]: 95%
- Activity [3]: 94%
- Activity [4]: 74%
- Activity [5]: 98%
- Activity [6]: 98%
- Activity [7]: 91%
- Activity [8]: 102%
- Activity [9]: 95%
- Activity [10]: 86%
- Activity [11]: 76%
- Activity [12]: 97%
- Activity [13]: 98%
- Activity [14]: 102%
- Activity [15]: 95%
- Activity [16]: 98%
- Activity [17]: 90%
- Activity [18]: 93%
- Activity [19]: 90%
- Activity [20]: 102%
- Activity [21]: 81%
- Activity [22]: 68%
- Activity [23]: 103%
- Activity [24]: 65%
- Activity [25]: 88%
- Activity [26]: 95%
- Activity [27]: 103%
- Activity [28]: 95%
- Activity [29]: 95%
- Activity [30]: 89%
